Test results: ChEMBL document CHEMBL1153632, “HCV NS5B polymerase inhibitors 1: Synthesis and in vitro activity of 2-(1,1-dioxo-2H-[1,2,4]benzothiadiazin-3-yl)-1-hydroxynaphthalene derivatives” (Bioorg Med Chem Lett, 2009)

Experiments:
Hepatitis C virus = experiment: Antiviral activity against HCV 1b infected in human HuH7 cells after 46 to 50 hrs by luc/neo ET replicon assay; format: functional, organism-based, Hepacivirus hominis; settings: genotype 1b, Huh-7
Method in brief: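 Huh-7 cells stably carrying luc/neo ET replicon, grown in DMEM with 10% FCS, were seeded at 5 × 10³ cells/well. Serially diluted compounds were added about 24 h after plating, at 1% final DMSO. After 46–50 h exposure, cells were lysed with BrightGLO reagent for 2 min at 20 °C and luminescence was read.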

[1] = Inhibition of HCV isolate HC-J4 NS5B deltaC21 polymerase; design: species or system Hepatitis C virus isolate HC-J4
Method in brief: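 Genotype 1b J4 ΔC21 enzyme (5 nM) in 20 mM Tris pH 7.5 with 5 mM MgCl₂, 5 mM KCl, 1 mM EDTA, 2 mM DTT and 0.01% BSA, room temperature. Serial DMSO dilutions were preincubated with enzyme for 5 min. Reaction was started with 250 nM 5′-biotin-rU₁₂ primer, poly-rA template, UTP and ³H-UTP, in 5% DMSO, and run 2 h. Stopped with EDTA/streptavidin SPA beads, then CsCl; scintillation counting.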

[2] = Inhibition of HCV 1a NS5B polymerase; design: species or system Hepatitis C virus subtype 1a
[3] = Cytotoxicity against human HuH7 cells; format: cell-based, Huh-7

| Compound | EC50 (Hepatitis C virus) [µM] | IC50 [1] [µM] | IC50 [2] [µM] | CC50 [3] [µM] |
| --- | --- | --- | --- | --- |
| CC(C)CCn1c(=O)c(C2=NS(=O)(=O)c3ccccc3N2)c(O)c2ccccc21 | 0.417 | – | – | – |
| CC(C)CC[C@@]1(C)C(=O)C(C2=NS(=O)(=O)c3cc(NS(C)(=O)=O)ccc3N2)=C(O)c2ccccc21 | – | 0.00033 | 0.00125 | – |
| COc1c(C2=NS(=O)(=O)c3ccccc3N2)cc(CCC(C)C)c2ccccc12 | 9.5 | 27 | – | 13 |
| COc1c(C2=NS(=O)(=O)c3cc(NS(C)(=O)=O)ccc3N2)c(OC)c2ccccc2c1CCC(C)C | > 100 | 0.63 | – | 40 |
| COc1c(C2=NS(=O)(=O)c3cc(NS(C)(=O)=O)ccc3N2)cc(CCC(C)C)c2ccccc12 | 21 | 0.048 | – | 51 |
| COc1c(C2=NS(=O)(=O)c3cc(NS(C)(=O)=O)ccc3N2)c(O)c2ccccc2c1CCC(C)C | 2.9 | 0.037 | – | 120 |
| CC(C)CCc1c(F)c(C2=NS(=O)(=O)c3cc(NS(C)(=O)=O)ccc3N2)c(O)c2ccccc12 | 2.7 | 0.031 | – | > 100 |
| CC(C)CCc1cc(C2=NS(=O)(=O)c3ccccc3N2)c(O)c2ccccc12 | 26 | 8.4 | – | 37 |
| CC(C)CCc1cc(C2=NS(=O)(=O)c3cc(NS(C)(=O)=O)ccc3N2)c(O)c2ccccc12 | 4.3 | 0.15 | – | > 100 |
| CC(C)CCc1c(F)c(C2=NS(=O)(=O)c3ccccc3N2)c(O)c2ccccc12 | 19 | 0.11 | – | 12 |
| CC(C)CCC1(O)C(=O)C(C2=NS(=O)(=O)c3cc(NS(C)(=O)=O)ccc3N2)=C(O)c2ccccc21 (stereo not given) | 0.019 | < 0.005 | – | > 100 |

Continued, in another order:

| EC50 (Hepatitis C virus) [µM] | IC50 [1] [µM] | IC50 [2] [µM] | Compound | CC50 [3] [µM] |
| --- | --- | --- | --- | --- |
| 34 | 0.53 | – | CC(C)CCc1c(O)c2c(c3ccccc13)OCN1C2=NS(=O)(=O)c2cc(NS(C)(=O)=O)ccc21 | > 100 |
| > 100 | 8.7 | – | CC(C)CCc1c2c(c(O)c3ccccc13)C1=NS(=O)(=O)c3cc(NS(C)(=O)=O)ccc3N1CO2 | > 100 |
| 8.4 | 0.49 | – | CC(C)CCc1c2c(c(O)c3ccccc13)C1=Nc3ccc(NS(C)(=O)=O)cc3S(=O)(=O)N1CO2 | 33 |
| 1.1 | 0.005 | – | COc1c(C2=NS(=O)(=O)c3cc(NS(C)(=O)=O)ccc3N2)c(O)c(CCC(C)C)c2ccccc12 | 110 |
| 12 | 1.3 | – | CC(C)CCc1c(O)c2c(c3ccccc13)OCN1C2=Nc2ccc(NS(C)(=O)=O)cc2S1(=O)=O | 35 |
